Measured values published in ChEMBL document CHEMBL1177752, “Trigoxyphins A-G: diterpenes from Trigonostemon xyphophylloides” (J Nat Prod, 2010).

Columns and labels:
Format in all cases: functional, cell-based
HL-60 = assay: Cytotoxicity against human HL60 cells after 72 hrs by MTT assay; conditions: HL-60, 72 h
How it was run: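 Cells plated in culture medium in 96-well plates, then treated in triplicate with graded compound concentrations for 72 h at 37 °C. MTT (5 mg/mL solution) added for 4 h, followed by 10% SDS/5% isobutanol/12 mM HCl solubilizer.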

Bel-7402 = assay: Cytotoxicity against human Bel7402 cells after 72 hrs by SRB assay; conditions: Bel-7402, 72 h
A549 = assay: Cytotoxicity against human A549 cells after 72 hrs by SRB assay; conditions: A549, 72 h

COc1cccc2c1C(=O)c1c(O)c3c(c(O)c1C2=O)C[C@@](O)(C(=O)CO)C[C@@H]3O[C@H]1C[C@H](N)[C@H](O)[C@H](C)O1 [DOXORUBICIN]
IC50 (HL-60): 0.04 µM | IC50 (Bel-7402): 0.12 µM | IC50 (A549): 0.17 µM

C=C(C)[C@@]12OC3(c4ccccc4)O[C@@H]1[C@@H]1[C@@H]4O[C@]4(C)[C@@H](O)[C@]4(O)C(=O)C(C)=C[C@H]4[C@@]1(O3)[C@H](C)[C@@H]2OC(=O)c1ccccc1 [TRIGOXYPHIN A]
IC50 (HL-60): 0.27 µM | IC50 (Bel-7402): > 10 µM | IC50 (A549): 7.5 µM

C=C(C)[C@@]12OC3(c4ccccc4)O[C@@H]1[C@@H]1[C@@H]4O[C@]4(C)[C@@H](O)[C@]4(O)C(=O)[C@@H](C)C[C@H]4[C@@]1(O3)[C@H](C)[C@@H]2OC(=O)c1ccccc1 [TRIGOXYPHIN B]
IC50 (HL-60): 0.49 µM | IC50 (Bel-7402): > 10 µM | IC50 (A549): 4.9 µM

C=C(C)[C@@]12OC3(c4ccccc4)O[C@@H]1[C@@H]1[C@@H]4O[C@]4(C)[C@@H](OC(C)=O)[C@]4(O)C(=O)[C@@H](C)C[C@H]4[C@@]1(O3)[C@H](C)[C@@H]2OC(=O)c1ccccc1 [TRIGOXYPHIN C]
IC50 (Bel-7402): > 10 µM

C=C(C)[C@@]1(O)[C@@H]2OC3(c4ccccc4)O[C@H]1[C@@H](C)[C@@]1(O3)[C@H]2[C@H](OC(C)=O)[C@](C)(OC(=O)c2ccccc2)[C@@H](OC(C)=O)[C@@]2(O)[C@H]1C[C@H](C)[C@@H]2OC(C)=O [TRIGOXYPHIN D]
IC50 (Bel-7402): > 10 µM

C=C(C)[C@@]1(OC(C)=O)[C@@H]2OC3(c4ccccc4)O[C@H]1[C@@H](C)[C@@]1(O3)[C@H]2[C@H](OC(C)=O)[C@](C)(OC(=O)c2ccccc2)[C@@H](OC(C)=O)[C@@]2(O)[C@H]1C[C@H](C)[C@@H]2OC(C)=O [TRIGOXYPHIN E]
IC50 (Bel-7402): > 10 µM

C=C(C)[C@@]12OC3(c4ccccc4)O[C@@H]1[C@@H]1[C@H](OC(C)=O)[C@@](C)(OC(=O)c4ccccc4)[C@@H](OC(C)=O)[C@@]4(O)[C@@H](C[C@H](C)[C@@H]4OC(C)=O)[C@@]1(O3)[C@H](C)[C@@H]2O [TRIGOXYPHIN F]
IC50 (Bel-7402): > 10 µM

Cc1cc2c(cc1O)C1=CC(=O)[C@@H](O)C(C)(C)C1CC2=O (some centres undefined) [TRIGOXYPHIN G]
IC50 (Bel-7402): > 10 µM
